The text below walks through data of ChEMBL document CHEMBL1157370, “Efficacy of a novel rifamycin derivative, ABI-0043, against Staphylococcus aureus in an experimental model of foreign-body infection” (Antimicrob Agents Chemother, 2007).

Values after ≈ are worked out from the molar mass of the structure shown.

The test system of data set [1] is Staphylococcus aureus. Briefly: Antibacterial activity against Staphylococcus aureus ATCC 29213 by macrotube dilution method. It counts as functional. Summed up: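 S. aureus from overnight culture, inoculum 5 × 10^5 CFU/ml, in cation-adjusted Mueller-Hinton broth; twofold? no—serial drug dilutions (tips changed each dilution) per CLSI macrotube method. MIC = lowest concentration with no visible growth. Run in triplicate, median reported.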

The nature of data set [2]: Cmax in albino guinea pig cage fluid at 12.5 mg/kg, ip administered every 12 hrs for 4 days. Type of data set: ADME, organism-based, Cavia porcellus, Interstitial fluid. The arrangement: dose 12.5 mg/kg, route intraperitoneal. Summed up: (§1)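 Noninfected guinea pigs with subcutaneous tissue cages received ip dosing, either a single dose or every 12 h for 4 days (multiple-dose values taken on day 4). Cage fluid was aspirated over 12 h, mixed with EDTA, centrifuged and stored at −20°C. Drug levels were measured by agar diffusion bioassay. Cmin was taken 12 h after dosing. Values are means ± SD from 12 aspirates.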

Data set [3] concerns Staphylococcus aureus. As to the kind of experiment: Antibacterial activity against Staphylococcus aureus ATCC 29213 infected albino guinea pig tissue-cage infection model assessed as bacterial count at 12.5 mg/kg, ip administered every 12 hrs after 5 days. It counts as functional. To be noted: route intraperitoneal. An outline of the steps: (§2)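 Male albino guinea pigs (640 to 800 g) carried four subcutaneous perforated Teflon cages. After two weeks, sterility was confirmed and each cage was inoculated percutaneously with 2 × 10^4 CFU S. aureus in 200 μl. Treatment began 24 h later: ip every 12 h for 4 days (8 doses). Quantitative cage-fluid cultures were taken on day 1, before the last dose (day 4) and 5 days after treatment (day 9). At least 12 cages (3 animals) per regimen.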

Data set [4] in a line: Cmin in albino guinea pig cage fluid at 12.5 mg/kg, ip administered as single dose measured after 12 hrs. On the set-up: dose 12.5 mg/kg, route intraperitoneal. Type of data set: ADME, organism-based, Cavia porcellus. Conditions: read-out: Cmin. Summed up: as §1
The test system of data set [5] is Staphylococcus aureus. As to the kind of experiment: Antibacterial activity against Staphylococcus aureus ATCC 29213 infected albino guinea pig tissue-cage infection model assessed as bacterial count at 12.5 mg/kg, ip administered every 12 hrs after 4 days. Type of data set: functional. To be noted: route intraperitoneal. An outline of the steps: as §2
For data set [6], the system named is Staphylococcus aureus. As to the kind of experiment: Antibacterial activity against Staphylococcus aureus ATCC 29213 assessed as stationary-growth-phase minimal bactericidal concentration after 24 hrs by macrotube dilution method. It counts as functional. To be noted: ATCC 29213, 24 h.
Data set [7] deals with Staphylococcus aureus. As to the kind of experiment: Antibacterial activity against Staphylococcus aureus ATCC 29213 infected albino guinea pig tissue-cage infection model assessed as infection cure rate at 12.5 mg/kg, ip administered every 12 hrs for 4 days. Type of data set: functional. Conditions: route intraperitoneal. Summed up:
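Guinea pig tissue-cage S. aureus infection (2 × 10^4 CFU per cage), treated ip every 12 h for 4 days, starting 24 h after inoculation. Cages were explanted 5 days after treatment ended, vortexed in 10 ml TSB and incubated at 37°C. After 24 h, 50 μl was plated on sheep blood agar. Cure rate is the fraction of cages with no growth; at least 12 cages per regimen.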

For data set [8], the system named is Staphylococcus aureus. As to the kind of experiment: Antibacterial activity against Staphylococcus aureus ATCC 29213 assessed as logarithmic-growth-phase minimal bactericidal concentration after 24 hrs by macrotube dilution method. Type of data set: functional. To be noted: ATCC 29213, 24 h. Summed up: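 MBClog: cation-adjusted Mueller-Hinton broth, macrotube dilution, inoculum 5 × 10^5 CFU/ml taken from overnight culture; lowest concentration cutting initial count by >99.9% (3 log10 CFU/ml) after 24 h incubation. Run in triplicate, median reported.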

For data set [9], the system named is Staphylococcus aureus. As to the kind of experiment: Antibacterial activity against Staphylococcus aureus ATCC 29213 infected albino guinea pig tissue-cage infection model assessed as bacterial count at 12 mg/kg, ip administered every 12 hrs for 4 days measured during treatment period. It counts as functional. To be noted: route intraperitoneal. Summed up: (§3)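 Male albino guinea pigs (640–800 g) carrying four subcutaneous Teflon tissue cages; cages inoculated with 2 × 10^4 CFU S. aureus. Drug given ip in saline (5 ml total) every 12 h for 4 days, starting 24 h post-infection. Cage-fluid log10 CFU/ml measured on day 1 (baseline), day 4 before last dose (during treatment), and day 9 (5 days after treatment). ≥12 cages (3 animals) per regimen; mean reported.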

The test system of data set [10] is Staphylococcus aureus. Briefly: Antibacterial activity against Staphylococcus aureus ATCC 29213 infected albino guinea pig tissue-cage infection model assessed as bacterial count at 12 mg/kg, ip administered every 12 hrs for 4 days measured after treatment period. Type of data set: functional. Conditions: route intraperitoneal. Summed up: as §3
The nature of data set [11]: Cmax in albino guinea pig cage fluid at 3 mg/kg, ip administered as single dose. Type of data set: ADME, organism-based, Cavia porcellus, Interstitial fluid. On the set-up: dose 3 mg/kg, route intraperitoneal. An outline of the steps: (§4)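 Noninfected cage-bearing guinea pigs given one ip dose. Cage fluid aspirated over 12 h, mixed with EDTA and centrifuged. Levels measured in triplicate by agar diffusion bioassay with S. pneumoniae ATCC 49619 indicator (detection limit 0.0005 μg/ml). Cmin taken 12 h post-dose; means ± SD from 12 aspirates.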

Data set [12] in a line: Cmin in albino guinea pig cage fluid at 3 mg/kg, ip administered as single dose measured after 12 hrs. It counts as ADME, organism-based, Cavia porcellus. On the set-up: dose 3 mg/kg, route intraperitoneal. To be noted: read-out: Cmin. Summed up:
as §4

For data set [13], the system named is Staphylococcus aureus. Briefly: Antibacterial activity against Staphylococcus aureus ATCC 29213 infected albino guinea pig tissue-cage infection model assessed as infection cure rate at 3 mg/kg, ip administered every 12 hrs for 4 days. Type of data set: functional. To be noted: route intraperitoneal. Summed up: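 Guinea pig subcutaneous Teflon tissue-cage model infected with 2 × 10^4 CFU S. aureus. Drug given ip every 12 h for 4 days from 24 h post-infection. Cages removed on day 9, vortexed in 10 ml TSB, incubated 24 h at 37°C and plated on sheep blood agar. Cure rate = fraction of cages with no growth; ≥12 cages per regimen.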

Data set [14] is described as follows: Ratio of peak drug level in albino guinea pig cage fluid at 12.5 mg/kg, ip to MIC for Staphylococcus aureus ATCC 29213. Type of data set: functional. Conditions: route intraperitoneal. Summed up:
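The peak cage-fluid concentration after a single ip dose was divided by the MIC. MIC was determined by macrotube dilution in cation-adjusted Mueller-Hinton broth with an inoculum of 5 × 10^5 CFU/ml, read visually as the lowest concentration with no growth. Tests were run in triplicate and the median reported.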

Data set [15] in a line: Ratio of peak drug level in albino guinea pig cage fluid at 12.5 mg/kg, ip to MBC for Staphylococcus aureus ATCC 29213 during stationary-growth phase. Conditions: route intraperitoneal.
Data set [16] concerns Staphylococcus aureus. As to the kind of experiment: Ratio of MBC for Staphylococcus aureus ATCC 29213 during stationary-growth phase to logarithmic-growth phase.
Data set [17] in a line: Cmax in albino guinea pig cage fluid at 12.5 mg/kg, ip administered as single dose. It counts as ADME, organism-based, Cavia porcellus, Interstitial fluid. On the set-up: dose 12.5 mg/kg, route intraperitoneal. An outline of the steps:
as §1

Data set [18] is described as follows: Cmin in albino guinea pig cage fluid at 5 mg/kg, ip administered as single dose measured after 12 hrs. Conditions: read-out: Cmin. Type of data set: ADME, organism-based, Cavia porcellus. The arrangement: dose 5 mg/kg, route intraperitoneal. Summed up:
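Single ip dose to noninfected cage-bearing guinea pigs. Cage fluid EDTA-treated and centrifuged, then assayed with E. coli V6311/65 bioassay (detection limit 0.01 μg/ml). Trough measured 12 h after dosing; means ± SD from 12 aspirates.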

Data set [19] can be described thus: in vivo. Conditions: guinea pig, cage fluid, ip, 5 mg/kg.

In the case of `CO[C@H]1/C=C/O[C@@]2(C)Oc3c(C)c(O)c4c(O)c(c(/C=N/N5CCN(C)CC5)c(O)c4c3C2=O)NC(=O)/C(C)=C\C=C\[C@H](C)[C@H](O)[C@@H](C)[C@@H](O)[C@@H](C)[C@H](OC(C)=O)[C@@H]1C` [RIFAMPIN], the MIC in data set [1] stood at 0.016 µg/mL (≈ 0.0194 µM). In data set [2], this compound registered a peak concentration (Cmax) of 610 ng/mL. Moreover, the log10CFU/ml in data set [3] amounted to 1.43; in data set [5], 3.68. The concentration at 12 h in data set [4] was 140 ng/mL. Besides, the MBC in data set [6] was 3.6 µg/mL (≈ 4.37 µM); in data set [8] it was 0.8 µg/mL (≈ 0.972 µM). Also, the Activity in [7] came to 46%.

With `CO[C@H]1/C=C/O[C@@]2(C)Oc3c(C)c(O)c4c(=O)c(c5oc6cc(N7CCN(C)CC7)cc(O)c6nc-5c4c3C2=O)NC(=O)/C(C)=C\C=C\[C@H](C)[C@H](O)[C@@H](C)[C@@H](O)[C@@H](C)[C@H](O)[C@@H]1C`, the log10CFU/ml amounted to 3.24 in data set [9] and 1.57 in data set [10]. The compound also came in with a minimal inhibitory concentration (MIC) in data set [1] of 0.001 µg/mL (≈ 0.00117 µM). In addition, the values for the maximum concentration (Cmax) in data set [2], in [11] and in data set [17] were 820 ng/mL, 110 ng/mL and 1130 ng/mL, respectively. The results for the concentration at 12 h in data set [4] and in data set [12] were 140 ng/mL and 40 ng/mL, respectively. Further, the Activity in [13] was 8%; in [7] it was 58%. Moreover, the Ratio is on record as 1130 in data set [14], 4.52 in data set [15] and 31.3 in data set [16]. Moreover, the MBC in data set [6] is 0.25 µg/mL (≈ 0.292 µM); in data set [8], 0.008 µg/mL (≈ 0.00934 µM).

With `C[C@H]1COc2c(N3CCN(C)CC3)c(F)cc3c(=O)c(C(=O)O)cn1c23.C[C@H]1COc2c(N3CCN(C)CC3)c(F)cc3c(=O)c(C(=O)O)cn1c23.O` [LEVOFLOXACIN], 0.16 µg/mL was the least that counted as inhibitory in data set [1] (MIC). Also, in data set [18], the concentration at 12 h came out at 10 ng/mL. Further, in data set [19], the peak level (Cmax) was 970 ng/mL. Moreover, the minimum bactericidal concentration (MBC) came out at 40 µg/mL in [6] and 0.32 µg/mL in data set [8]. Moreover, the Ratio in [16] was 125.
